Experimental data from ChEMBL document CHEMBL3352193, “Synthesis of novel substituted purine derivatives and identification of the cell death mechanism” (Eur J Med Chem, 2015).
Calls of active or inactive are those of the source. No cut-off for these calls is given here.

How the values were obtained:
[1] = Cytotoxicity against human HuH7 cells after 72 hrs by SRB assay; format: functional, cell-based; conditions: Huh-7, 72 h
Outline: (§1)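 Sulforhodamine B assay. Cells seeded at 2000–10,000/well and treated the next day in triplicate with ten concentrations (DMSO vehicle, under 1% final) for 24, 48 or 72 h at 37 °C, 5% CO2. Fixed with ice-cold TCA for 1 h at 4 °C, stained with 0.4% SRB in 1% acetic acid, dye solubilized in 10 mM Tris base, A515 read. % inhibition = 100 × (1 − OD drug/OD DMSO). IC50 taken from dose–response curves.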

[2] = Cytotoxicity against human HCT116 cells after 72 hrs by SRB assay; format: functional, cell-based; conditions: HCT-116, 72 h
Outline: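 SRB screen. Cells seeded at 2000–10,000/well and treated next day for 72 h with 40, 20, 10, 5 and 2.5 µM (DMSO under 1%). TCA fixation, 0.4% SRB staining, Tris solubilization, absorbance at 515 nm. Growth inhibition calculated relative to DMSO-only wells. IC50 derived from the five-concentration inhibition percentages.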

[3] = tested on: T47D; assay: Cytotoxicity against human T47D cells after 72 hrs by SRB assay; format: functional, cell-based
[4] = tested on: HepG2; assay: Cytotoxicity against human HepG2 cells after 72 hrs by SRB assay; format: functional, cell-based; conditions: HepG2, 72 h; outline: as §1
[5] = Cytotoxicity against human Hep3B cells after 72 hrs by SRB assay; format: functional, cell-based, Hep 3B2
Outline: (§2)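 Liver cancer cell panel, SRB assay after 72 h exposure to ten concentrations (DMSO vehicle under 1%). TCA-fixed, SRB-stained, absorbance at 515 nm. Percent cell death calculated against DMSO-only wells, and IC50 read from dose–response curves.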

[6] = tested on: PLC; assay: Cytotoxicity against human PLC cells after 72 hrs by SRB assay; format: functional, cell-based; outline: as §2
[7] = Cytotoxicity against human SKHEP1 cells after 72 hrs by SRB assay; format: functional, cell-based; conditions: SK-HEP1, 72 h; outline: as §2
[8] = Cytotoxicity against human Mahlavu cells after 72 hrs by SRB assay; format: functional, cell-based; outline: as §1
[9] = Cytotoxicity against human FOCUS cells after 72 hrs by SRB assay; format: functional, cell-based; outline: as §1
[10] = Cytotoxicity against human SNU182 cells after 72 hrs by SRB assay; format: functional, cell-based; conditions: SNU-182, 72 h; outline: as §2
[11] = Cytotoxicity against human SNU475 cells after 72 hrs by SRB assay; format: functional, cell-based, SNU-475; conditions: snu-475; outline: as §2
[12] = tested on: Huh-7; assay: Cytotoxicity against human HuH7 cells assessed as condensed apoptotic nuclei after 72 hrs by Hoechst […] staining-based fluorescence microscopy; format: functional, cell-based
[13] = tested on: FOCUS; assay: Cytotoxicity against human FOCUS cells assessed as condensed apoptotic nuclei after 72 hrs by Hoechst […] staining-based fluorescence microscopy; format: functional, cell-based
[14] = tested on: Mahlavu; assay: Induction of apoptosis in human Mahlavu cells assessed as PARP cleavage at IC50 after 72 hrs by Western blotting analysis; format: functional, cell-based
[15] = tested on: Mahlavu; assay: Induction of […] in human Mahlavu cells assessed as PARP cleavage at IC50 after 72 hrs by Western blotting analysis; format: functional, cell-based
[16] = tested on: Mahlavu; assay: Induction of apoptosis in human Mahlavu cells assessed as Bcl2 expression at IC50 after 72 hrs by Western blotting analysis; format: functional, cell-based
[17] = tested on: Mahlavu; assay: Induction of apoptosis in human Mahlavu cells assessed as total cytochrome c level at IC50 after 72 hrs by Western blotting analysis; format: functional, cell-based
[18] = tested on: Huh-7; assay: Reduction in intrinsic cellular ATP consumption in human HuH7 cells at IC50 after 24 hrs by bioluminescence assay; format: functional, cell-based
Outline: (§3)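 Cells treated for 24 h, with staurosporine as positive control and DMSO-only controls. 20 µg lysate protein in kinase buffer (40 mM Tris-HCl pH 7.6, 20 mM MgCl2, 0.1 mg/ml BSA), no exogenous ATP added. Luciferase ATP-detection reagent added, 10 min in the dark at room temperature, then luminescence read. Higher signal taken as reduced ATP consumption.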

[19] = tested on: Mahlavu; assay: Reduction in intrinsic cellular ATP consumption in human Mahlavu cells at IC50 after 24 hrs by bioluminescence assay; format: functional, cell-based; outline: as §3
[20] = Cytotoxicity against human HuH7 cells after 24 hrs by SRB assay; format: functional, cell-based; conditions: Huh-7, 24 h; outline: as §1
[21] = tested on: HepG2; assay: Cytotoxicity against human HepG2 cells after 24 hrs by SRB assay; format: functional, cell-based; conditions: HepG2, 24 h; outline: as §1
[22] = Cytotoxicity against human Mahlavu cells after 24 hrs by SRB assay; format: functional, cell-based; outline: as §1
[23] = Cytotoxicity against human FOCUS cells after 24 hrs by SRB assay; format: functional, cell-based; outline: as §1
[24] = Cytotoxicity against human HuH7 cells after 48 hrs by SRB assay; format: functional, cell-based; conditions: Huh-7, 48 h; outline: as §1
[25] = tested on: HepG2; assay: Cytotoxicity against human HepG2 cells after 48 hrs by SRB assay; format: functional, cell-based; conditions: HepG2, 48 h; outline: as §1
[26] = Cytotoxicity against human Mahlavu cells after 48 hrs by SRB assay; format: functional, cell-based; outline: as §1
[27] = Cytotoxicity against human FOCUS cells after 48 hrs by SRB assay; format: functional, cell-based; outline: as §1
[28] = tested on: Huh-7; assay: Cytotoxicity against human HuH7 cells at 2.5 to 40 uM by RT-CES method; format: functional, cell-based; conditions: TDE = time-dependent effect
Outline: (§4)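 Real-time impedance sensing (xCELLigence) on E-96 plates, run in triplicate. 2000 cells/well seeded; the next day medium was partly replaced and the compound added at 40, 20, 10, 5 or 2.5 µM, with DMSO-only and medium-only wells. Cell Index recorded every 30 min for at least 120 h at 37 °C, 5% CO2.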

[29] = tested on: HepG2; assay: Cytotoxicity against human HepG2 cells at 2.5 to 40 uM by RT-CES method; format: functional, cell-based; conditions: TDE = time-dependent effect; outline: as §4
[30] = tested on: Mahlavu; assay: Cytotoxicity against human Mahlavu cells at 2.5 to 40 uM by RT-CES method; format: functional, cell-based; conditions: TDE = time-dependent effect; outline: as §4
[31] = tested on: Huh-7; assay: Induction of senescence in human HuH7 cells at IC50 to IC100 after 3 to 6 days by BrdU staining-based assay; format: functional, cell-based
Outline: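 Huh7 cells (5000) on coverslips in 6-well plates, treated with compound at IC50 and IC100, doxorubicin 25 ng/ml, or DMSO for 3 and 6 days. Medium refreshed 24 h before assay, containing 30 µM BrdU in one plate. SA-β-gal staining and BrdU incorporation assessed in parallel.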

[32] = tested on: Huh-7; assay: Cytotoxicity against human HuH7 cells measured every 30 mins up to 120 hrs by RT-CES method
[33] = tested on: HepG2; assay: Cytotoxicity against human HepG2 cells measured every 30 mins up to 120 hrs by RT-CES method
[34] = tested on: Mahlavu; assay: Cytotoxicity against human Mahlavu cells measured every 30 mins up to 120 hrs by RT-CES method

FC(F)(F)c1ccc(N2CCN(c3ncnc4c3ncn4C3CCCC3)CC2)cc1
IC50 [1]: 200 nM | IC50 [2]: < 100 nM | IC50 [3]: < 100 nM | IC50 [4]: 200 nM | IC50 [5]: 800 nM | IC50 [6]: 6400 nM | IC50 [7]: 200 nM | IC50 [8]: 100 nM | IC50 [9]: 100 nM | IC50 [10]: 9600 nM | IC50 [11]: Not Active | Activity [12]: Active | Activity [13]: Active | Activity [14]: inactive | Activity [15]: inactive | Activity [16]: inactive | Activity [17]: inactive | Activity [18]: Active | Activity [19]: Active | IC50 [20]: 2700 nM | IC50 [21]: 1200 nM | IC50 [22]: 50100 nM | IC50 [23]: 16700 nM | IC50 [24]: 1400 nM | IC50 [25]: 800 nM | IC50 [26]: 300 nM | IC50 [27]: 300 nM | Activity [28]: tde | Activity [29]: tde | Activity [30]: tde | Activity [31]: Active | Activity [32]: Dose-dependent effect | Activity [33]: Dose-dependent effect | Activity [34]: Dose-dependent effect
